In publication PMC8688139 (Journal of medicinal chemistry, 2019):
Entries after “also recorded” stand apart in the source; their conditions may differ.

Legend:
Cytotoxicity assay = assay type: cell-based, murine; settings: mouse, 3T3-L1 cells
3T3-L1 cells = test: Mitochondria evaluation by confocal microscopy; assay type: cell-based, murine; settings: 3T3-L1 adipogenesis assay, day 7, CA 50 μM
Method in brief: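 3T3-L1 cells put through the adipogenesis protocol in 8-well chambers, test compound 50 µM. On day 7, live cells stained with MitoTracker Deep Red (50 nM final) and Hoechst 33342, PBS-washed, and imaged by spinning-disk confocal at 63×. Mean mitochondrial tracker intensity quantified.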

[1] = test system: 3T3-L1 adipogenesis gene transcripts; test: qRT-PCR gene expression during 3T3-L1 adipogenesis; assay type: cell-based, murine
Method in brief: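 Steady-state transcript levels measured by qRT-PCR in 3T3-L1 cells going through the induction/insulin differentiation protocol, on days 0, 1, 2 and 7. Treated cells compared with differentiating-medium and non-differentiating-medium controls.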

3T3-L1 = test: Cytotoxicity assay; assay type: cell-based, murine; settings: 3T3-L1; tested concentrations up to 1mM
Human PPARγ = target: T1, Human PPARγ (Homo sapiens, UniProt P37231); test: Human PPARγ reporter antagonist assay; assay type: cell-based; settings: stimulation by rosiglitazone (20 nM); 40 μM to 2 nM
T1 sequence (P37231 238-505 limits assumed): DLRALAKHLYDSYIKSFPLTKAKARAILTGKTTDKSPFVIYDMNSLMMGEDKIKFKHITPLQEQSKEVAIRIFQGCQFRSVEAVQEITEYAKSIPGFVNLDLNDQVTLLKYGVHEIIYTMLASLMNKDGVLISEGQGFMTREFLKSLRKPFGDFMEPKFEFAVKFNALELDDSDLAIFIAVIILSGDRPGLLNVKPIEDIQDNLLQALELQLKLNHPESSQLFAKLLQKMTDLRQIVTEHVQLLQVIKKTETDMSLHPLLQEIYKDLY

[2] = test system: Normal mouse fibroblast (ATCC: CRL-2907); test: Nascent; assay type: cell-based; settings: CA 50 μM, 2 h
Method in brief: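 Mouse embryonic fibroblasts (CRL-2907) seeded at 2 × 10^4/well on 1% gelatin-coated slides and cultured 12 h at 37 °C in phenol red–free IMDM with 10% FBS. Test compound (50 µM) or DMSO given 2 h before click labelling with an alkyne o-propargyl-puromycin probe. Cycloheximide (20 nM, 30 min prior) served as positive control. Confocal imaging at 20×; whole-image montage quantified.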

3T3-L1 preadipocytes = test: Preadipocyte differentiation assay; assay type: cell-based, murine
Method in brief: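 3T3-L1 cells (passages 1–16) seeded at 2.5 × 10^5/well on 0.1% gelatin. Day 0, 24 h after near-confluence: switched to induction DMEM (high glucose, 10% FBS, 0.5 mM IBMX). After 48 h: DMEM + 10% FBS + 10 µg/mL insulin. Negative control kept in non-differentiating medium; positive control differentiating medium + DMSO. Test compound 50–100 µM; run to day 7–10. Oil Red O stained; extracted dye read at 462 nm.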

[3] = test system: human visceral and subcutaneous preadipocytes; test: Preadipocyte differentiation assay; assay type: cell-based
Method in brief: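 Human visceral or subcutaneous preadipocytes (≤ passage 3) plated at 100,000 cells/well and grown to confluency. Day 0: induction medium ± hydrocortisone hemisuccinate (50 µg/mL) plus vehicle (0.2% DMSO), rosiglitazone (2 µM) or test compound (50, 100 µM); non-differentiating medium as control. Differentiation medium plus treatment from 48 h, refreshed every 48–72 h for 9–14 days. Fixed in 10% buffered formaldehyde; Oil Red O relatively quantified.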

Human GR = target: T2, Human GR (Homo sapiens, UniProt P04150); test: Human glucocorticoid receptor; assay type: cell-based; settings: transiently GR-transfected MDA-MB-231 cells, 100 nM dexamethasone, 50 μM CA
T2 sequence (P04150 1-777): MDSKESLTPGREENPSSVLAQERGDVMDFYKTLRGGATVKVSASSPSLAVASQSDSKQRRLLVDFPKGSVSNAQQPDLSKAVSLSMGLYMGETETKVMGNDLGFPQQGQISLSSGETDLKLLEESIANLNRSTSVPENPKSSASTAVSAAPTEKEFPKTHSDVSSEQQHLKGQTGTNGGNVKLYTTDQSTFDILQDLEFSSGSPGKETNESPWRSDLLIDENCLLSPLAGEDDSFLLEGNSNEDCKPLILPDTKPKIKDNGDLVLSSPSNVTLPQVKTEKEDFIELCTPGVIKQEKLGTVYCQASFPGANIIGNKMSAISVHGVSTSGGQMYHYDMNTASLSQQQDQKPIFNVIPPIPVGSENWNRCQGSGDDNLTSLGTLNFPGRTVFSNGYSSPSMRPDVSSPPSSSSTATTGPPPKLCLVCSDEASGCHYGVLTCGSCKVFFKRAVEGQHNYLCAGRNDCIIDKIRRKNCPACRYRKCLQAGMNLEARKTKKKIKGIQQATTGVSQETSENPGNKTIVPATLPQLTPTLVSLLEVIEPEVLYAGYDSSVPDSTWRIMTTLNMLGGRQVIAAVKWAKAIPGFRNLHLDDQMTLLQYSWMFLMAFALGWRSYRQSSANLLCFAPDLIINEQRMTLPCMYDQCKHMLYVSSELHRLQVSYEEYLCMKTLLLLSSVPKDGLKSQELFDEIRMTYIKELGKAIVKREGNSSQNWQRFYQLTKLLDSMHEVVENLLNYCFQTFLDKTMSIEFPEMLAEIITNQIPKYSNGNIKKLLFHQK
Method in brief: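 MDA-MB-231 cells transiently transfected, via Lipofectin, with a GR response element–luciferase reporter or a negative-control reporter. Seeded at 5000 cells/well for 12 h at 37 °C, then switched to phenol red–free DMEM with 2% charcoal-stripped FBS. Test compound (50 µM) or DMSO added 1 h before 100 nM dexamethasone induction; 4 h treatment. Luciferase luminescence read; n = 3, means ± SEM.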

11β-HSD2 = settings: cited from earlier work
[4] = test system: 11β-HSD1 in J774.1 macrophage; settings: LPS activated murine J774.1 macrophage; cited from earlier work
[5] = test system: 11β-HSD1, PPARγ, PGC-1α protein expression in 3T3-L1; test: Western blot analysis during 3T3-L1 adipogenesis; assay type: cell-based, murine
Method in brief: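 3T3-L1 cells in non-differentiating medium, differentiating medium, differentiating medium + rosiglitazone, or differentiating medium + test compound (50 µM); sampled on days 3 and 7. Lysed in Tris/NaCl/EDTA/EGTA buffer with Triton X-100, deoxycholate, SDS, glycerol and protease/phosphatase inhibitors. 30 µg total protein loaded; tubulin used as loading control. Bands quantified; n = 3, means ± SEM.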

Human 11β-HSD1 = Human 11β-HSD1 (Homo sapiens, UniProt P28845, C272S); test: Biochemical assay of 11β-HSD1; settings: 11β-HSD1 Ki
Solubility = assay type: physicochemical

Sequence of Human 11β-HSD1 (P28845 24-292 C272S): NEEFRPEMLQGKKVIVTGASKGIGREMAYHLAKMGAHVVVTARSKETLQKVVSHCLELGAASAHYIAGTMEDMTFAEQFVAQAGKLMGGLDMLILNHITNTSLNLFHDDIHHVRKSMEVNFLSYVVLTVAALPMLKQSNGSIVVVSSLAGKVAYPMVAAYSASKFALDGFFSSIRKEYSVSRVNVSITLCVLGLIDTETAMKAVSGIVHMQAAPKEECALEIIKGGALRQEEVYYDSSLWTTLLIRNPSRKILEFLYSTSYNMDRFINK

Structure (SMILES): CC1=CC[C@@]2(C[C@H]1O)[C@@H](C(C)C)CC[C@H]2C(=O)O (single isomer, unassigned) [ent-1, (−)-Colletoic Acid]
- EC50 at 72 h (Cytotoxicity assay): > 500 µM

Structure (SMILES): CC1=CC[C@@]2(C[C@@H]1O)[C@@H](C(=O)O)CC[C@H]2C(C)C [Compound 1, (+)-colletoic acid]
- mitochondrial mass (mitochondrial tracker mean intensity) (3T3-L1 cells): less mitochondrial mass
- FABP4 and FASN mRNA expression, lower than in differentiated control cells ([1]; 3T3-L1): at least 10 fold
- PGC-1α mRNA expression, differentiated control cells versus CA-treated cells ([1]; 3T3-L1): at least ten-fold greater
- C/EBPα, β and δ mRNA expression ([1]; 3T3-L1, day 1–2, vs differentiated control): significant reduction
- PPARγ and PGC-1α mRNA expression level ([1]; 3T3-L1, vs differentiated cells): greatly reduced
- 11β-HSD1 mRNA expression ([1]; 3T3-L1, vs differentiated control cells): reduced
- cytotoxicity (cell viability) (3T3-L1): no cytotoxicity
- EC50 at 72 h (Cytotoxicity assay): > 500 µM
- PPARγ antagonistic activity (Human PPARγ): no quantifiable PPARγ antagonistic activity
- global protein synthesis compared to DMSO control [2]: No significant changes
- effect on adipogenesis when added after day 3 (3T3-L1 preadipocytes; 3T3-L1): little to no significant effect
- inhibition of adipogenesis (Oil Red O staining) (3T3-L1 preadipocytes; 3T3-L1, 7 days, compound added at induction, CA 50–100 μM): clearly inhibited adipogenesis
- lipid droplets (LipidTox) compared to NDM control cells (3T3-L1 preadipocytes; 3T3-L1, CA 50 μM): no significant difference
- effect when added at day 3 after induction ([3]; human preadipocytes): no quantifiable effect
- inhibition of adipogenesis in human preadipocytes ([3]; human visceral and subcutaneous preadipocytes, 10–14 days, CA 50–100 μM): modest inhibition of adipogenesis
- GR activation (Human GR): did not inhibit GR activation
- 11β-HSD2 inhibition (11β-HSD2): no observable 11β-HSD2 inhibition
- conversion of [3H]-cortisone to [3H]-cortisol [4]: inhibits the conversion
- PGC-1α, 11β-HSD1 and PPARγ protein expression ([5]; 3T3-L1, day 3, CA 50 μM): No significant change
- PGC-1α, 11β-HSD1 and PPARγ protein expression ([5]; 3T3-L1, day 7, CA 50 μM): down-regulation

Structure (SMILES): CC1(C)[C@@H](OC(=O)CCC(=O)O)CC[C@]2(C)[C@H]3C(=O)C=C4[C@@H]5C[C@@](C)(C(=O)O)CC[C@]5(C)CC[C@@]4(C)[C@]3(C)CC[C@@H]12 [Compound 4, carbenoxolone, reference compound]
- EC50 at 72 h (Cytotoxicity assay): > 500 µM

Structure (SMILES): COC(=O)[C@H]1CC[C@@H](C(C)C)[C@@]12CC=C(C)[C@@H](O)C2 [Compound 5]
- EC50 at 72 h (Cytotoxicity assay): > 500 µM

Structure (SMILES): CC1=CC[C@@]2(C[C@@H]1O)[C@@H](C(N)=O)CC[C@H]2C(C)C [Compound 6]
- EC50 at 72 h (Cytotoxicity assay): > 500 µM

Structure (SMILES): CC1=CC[C@@]2(C[C@@H]1O)[C@H](C(=O)O)CC[C@H]2C(C)C [Compound 7]
- EC50 at 72 h (Cytotoxicity assay): > 500 µM

Structure (SMILES): CC(=O)O[C@H]1C[C@]2(CC=C1C)[C@@H](C(=O)O)CC[C@H]2C(C)C [Compound 8]
- EC50 at 72 h (Cytotoxicity assay): > 500 µM

Structure (SMILES): CC1=CC[C@@]2(CC1=O)[C@@H](C(=O)O)CC[C@H]2C(C)C [Compound 9]
- EC50 at 72 h (Cytotoxicity assay): > 500 µM

Structure (SMILES): CC1=CC[C@@]2([C@H](O)C1)[C@@H](C(=O)O)CC[C@H]2C(C)C [Compound 10]
- EC50 at 72 h (Cytotoxicity assay): > 500 µM

Structure (SMILES): CC(=O)O[C@@H]1C[C@@](C)(O)CC[C@]12[C@@H](C(=O)O)CC[C@H]2C(C)C [Compound 11]
- EC50 at 72 h (Cytotoxicity assay): > 500 µM

Structure (SMILES): CC(C)[C@@H]1CC[C@H](C(=O)O)[C@]12C[C@@H](O)[C@@](C)(O)[C@@H](O)C2 [Compound 12]
- EC50 at 72 h (Cytotoxicity assay): > 500 µM

Structure (SMILES): C=C1CC[C@@]2(C(OC)[C@@H]1O)[C@@H](C(=O)O)CC[C@H]2C(C)C (stereo partly shown) [Compound 13]
- EC50 at 72 h (Cytotoxicity assay): > 500 µM

Structure (SMILES): C=C1CC[C@@]2(C[C@@H]1OC(C)=O)[C@@H](C(=O)O)CC[C@H]2C(C)C [Compound 14]
- EC50 at 72 h (Cytotoxicity assay): > 500 µM

Structure (SMILES): C=C1CC[C@@]2(C[C@@H]1O)[C@@H](C(=O)O)CC[C@H]2C(C)C [Compound 15]
- EC50 at 72 h (Cytotoxicity assay): > 500 µM

Structure (SMILES): C=C1CC[C@]2(C[C@@H]1O)[C@H](C)CC[C@@H]2C(=O)O [Compound 16]
- activity relative to compound 15 (Human 11β-HSD1): five-fold less activity
- EC50 at 72 h (Cytotoxicity assay): > 500 µM

Structure (SMILES): CC1=CC[C@@]2([C@H](O)C1)[C@@H](C(=O)O)CC[C@H]2C1CCCCC1 [Compound 18]
- EC50 at 72 h (Cytotoxicity assay): > 500 µM

Structure (SMILES): CC1=CC[C@@]2(C=C1)[C@@H](C(=O)O)CC[C@H]2C1CCCCC1 [Compound 19]
- solubility properties (Solubility): acceptable and similar to CA

Structure (SMILES): CC1=CC[C@@]2(C[C@@H]1O)[C@@H](C(=O)O)CC[C@H]2C1CCCCC1 [Compound 20]
- increase of potency over CA (Human 11β-HSD1): three-fold increase of potency; also recorded: three-fold increase in potency
- solubility properties (Solubility): acceptable and similar to CA
- EC50 at 72 h (Cytotoxicity assay): > 500 µM
